# Measured values from PMC7941214 (Journal of medicinal chemistry, 2019).
# Where “and” joins values, the source holds several entries; their conditions need not be identical. Equal entries are not always repeated.
# Experiments:
# Log P determination = conditions: n-octanol/water, Au by FAAS
# E. coli ATCC 25922 = test: Broth microdilution MIC/MBC, E. coli; type: cell-based, Escherichia coli; conditions: for MIC E. coli ATCC 25922: value before the parentheses, two values = two repeats; for MBC E. coli ATCC 25922: value in parentheses
# Summary of the method: (§1)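 CLSI broth microdilution in cation-adjusted Mueller–Hinton broth. Log-phase cultures were diluted to 7.5 × 10^5 CFU/mL, then mixed 1:1 with 2-fold serial dilutions of gold complexes from DMSO or water stocks, in triplicate, and held 37 °C, 18 h, static. MIC: lowest concentration giving >90% inhibition by OD600 against medium-only and bacteria-only wells. […] E. coli ATCC 25922 quality control was checked each run with ciprofloxacin and […].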
# S. aureus JE2 (USA300) = test: Broth microdilution MIC/MBC, S. aureus; type: cell-based, Staphylococcus aureus; conditions: for MIC S. aureus JE2 (USA300): value before the parentheses, two values = two repeats; for MBC S. aureus JE2 (USA300): value in parentheses
# Summary of the method: as §1
# E. faecium ATCC 700221 = test: Broth microdilution MIC/MBC, E. faecium; type: cell-based, Enterococcus faecium; conditions: for MIC E. faecium ATCC 700221: value before the parentheses, two values = two repeats; for MBC E. faecium ATCC 700221: value in parentheses
# Summary of the method: as §1
# A. baumannii NCTC 13420 = test: Broth microdilution MIC/MBC, A. baumannii; type: cell-based, Acinetobacter baumannii; conditions: for MIC A. baumannii NCTC 13420: value before the parentheses, two values = two repeats; for MBC A. baumannii NCTC 13420: value in parentheses
# P. aeruginosa NCTC 13437 = test: Broth microdilution MIC/MBC, P. aeruginosa; type: cell-based, Pseudomonas aeruginosa; conditions: for MIC P. aeruginosa NCTC 13437: value before the parentheses, two values = two repeats; for MBC P. aeruginosa NCTC 13437: value in parentheses
# Summary of the method: as §1
# [1] = system: K. pneumoniae ATCC 700603; test: Broth microdilution MIC/MBC, K. pneumoniae; type: cell-based, Klebsiella pneumoniae; conditions: for MIC K. pneumoniae ATCC 700603: value before the parentheses, two values = two repeats; for MBC K. pneumoniae ATCC 700603: value in parentheses
# Summary of the method: as §1
# E. cloacae NCTC 13405 = test: Broth microdilution MIC/MBC, E. cloacae; type: cell-based, Enterobacter cloacae; conditions: for MIC E. cloacae NCTC 13405: value before the parentheses, two values = two repeats; for MBC E. cloacae NCTC 13405: value in parentheses
# Summary of the method: as §1
Compound,log P (Log P determination),MIC E. coli ATCC 25922 (E. coli ATCC 25922) [µM],MIC S. aureus JE2 (USA300) (S. aureus JE2 (USA300)),MBC S. aureus JE2 (USA300) (S. aureus JE2 (USA300)) [µM],MIC E. faecium ATCC 700221 (E. faecium ATCC 700221),MBC E. faecium ATCC 700221 (E. faecium ATCC 700221) [µM],MIC A. baumannii NCTC 13420 (A. baumannii NCTC 13420),MIC P. aeruginosa NCTC 13437 (P. aeruginosa NCTC 13437) [µM],MIC K. pneumoniae ATCC 700603 [1],MIC E. cloacae NCTC 13405 (E. cloacae NCTC 13405) [µM],MBC E. coli ATCC 25922 (E. coli ATCC 25922) [µM],MBC A. baumannii NCTC 13420 (A. baumannii NCTC 13420) [µM],MBC P. aeruginosa NCTC 13437 (P. aeruginosa NCTC 13437) [µM],MBC K. pneumoniae ATCC 700603 [1] [µM],MBC E. cloacae NCTC 13405 (E. cloacae NCTC 13405) [µM],MIC S. aureus (S. aureus JE2 (USA300)),"fold enhancement of activity over auranofin, E. faecium (E. faecium ATCC 700221; vs auranofin)"
"COc1ccc([P+]([Au-][S][C@@H]2OC(COC(C)=O)[C@@H](OC(C)=O)[C@H](OC(C)=O)C2OC(C)=O)(c2ccc(OC)cc2)c2ccc(OC)cc2)cc1 (stereo partly drawn) [Compound 34, (2,3,4,6-Tetra-O-acetyl-1-thio-β-D-glucopyranosato)(tris(4-methoxyphenyl)phosphine) Gold(I)]",>3.03,>281,1 µM,2,2 µM and 4 µM,4,>281 µM,>281,>281 µM,>281,–,–,–,–,–,–,–
"CP(C)C.[Cl][Au] [Compound 24, (Trimethylphosphine)gold Chloride]",0.16,7,0.1 µM and 0.2 µM,1.6,0.4 µM,3,7 µM and 13 µM,52,7 µM and 13 µM,3,7,13,52,13,3,–,–
"CCCC[PH](CCCC)(CCCC)[Au][Cl] [Compound 26, (Tri-n-butylphosphine)gold Chloride]",>3.99,>589,2 µM,4,5 µM,5,74 µM and 147 µM,74,147 µM,>589,–,147,74,147,–,–,–
"CC[P+](CC)(CC)[Au-][S]CC(F)(F)F [Compound 23, (2,2,2-Trifluoroethanethiolato)(triethylphosphine) Gold(I)]",2.08,74,0.009 µM,0.1,0.6 µM,1,37 µM and 74 µM,149,149 µM,37,74,149,149,149,149,in the nanomolar range,–
"CC[PH](CC)(CC)[Au][S]c1ccccc1N [Compound 16, (2-Aminobenzenethiolato)(triethylphosphine) Gold(I)]",0.61,36,0.009 µM,0.6,0.02 µM,0.1,18 µM and 36 µM,291,146 µM,–,36,18,291,146,–,in the nanomolar range,more than 7
